# Measured values: ChEMBL document CHEMBL1152792, “Synthesis and anticonvulsant activity of amino acid-derived sulfamides” (J Med Chem, 2009)
# Active and inactive are the calls of the source. The calls are words filed in the database; no cut-off is given here.
# Key:
# [1] = tested on: Mus musculus; assay: Toxicity in albino mouse at 300 mg/kg, ip after 4 hrs by rotarod test; assay type: organism-based; set-up: dose 300 mg/kg, route intraperitoneal; settings: in vivo
# How it was run: (§1)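 Neurotoxicity was screened by the standardized rotarod test in the ADD phase I protocol. Adult male albino mice (18–23 g) received compound ip in 30% PEG 400 and 10% water at 0.01 mL/g. Animals were tested 0.5 and 4 h post-dose. Result scored as toxic/tested animals.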
# [2] = tested on: Mus musculus; assay: Toxicity in albino mouse at 100 mg/kg, ip after 0.5 hrs by rotarod test; assay type: organism-based; set-up: dose 100 mg/kg, route intraperitoneal; settings: in vivo; how it was run: as §1
# [3] = tested on: Mus musculus; assay: Anticonvulsant activity in albino mouse at 30 mg/kg, ip after 0.5 hrs by PTZ test; assay type: functional, organism-based; set-up: dose 30 mg/kg
# How it was run: (§2)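 NIH Anticonvulsant Drug Development (ADD) program phase I screen in adult male albino mice (18–23 g). Compound given ip in 30% PEG 400 and 10% water at 0.01 mL/g body weight. Seizures were induced electrically (MES) or chemically (PTZ), and animals were tested 0.5 and 4 h after dosing. Result scored as protected/tested animals.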
# [4] = tested on: Mus musculus; assay: Toxicity in albino mouse at 100 mg/kg, ip after 4 hrs by rotarod test; assay type: organism-based; set-up: dose 100 mg/kg, route intraperitoneal; settings: in vivo; how it was run: as §1
# [5] = tested on: Mus musculus; assay: Anticonvulsant activity in albino mouse at 100 mg/kg, ip after 4 hrs by MES test; assay type: functional, organism-based; set-up: dose 100 mg/kg; how it was run: as §2
# [6] = tested on: Mus musculus; assay: Anticonvulsant activity in albino mouse at 300 mg/kg, ip after 4 hrs by MES test; assay type: functional, organism-based; set-up: dose 300 mg/kg; how it was run: as §2
# [7] = tested on: Mus musculus; assay: Toxicity in albino mouse at 30 mg/kg, ip after 4 hrs by rotarod test; assay type: organism-based; set-up: dose 30 mg/kg, route intraperitoneal; settings: in vivo; how it was run: as §1
# [8] = tested on: Mus musculus; assay: Anticonvulsant activity in albino mouse at 300 mg/kg, ip after 0.5 hrs by PTZ test; assay type: functional, organism-based; set-up: dose 300 mg/kg; how it was run: as §2
# [9] = tested on: Mus musculus; assay: Toxicity in albino mouse at 300 mg/kg, ip after 0.5 hrs by rotarod test; assay type: organism-based; set-up: dose 300 mg/kg, route intraperitoneal; settings: in vivo; how it was run: as §1
# [10] = tested on: Mus musculus; assay: Anticonvulsant activity in albino mouse at 100 mg/kg, ip after 0.5 hrs by PTZ test; assay type: functional, organism-based; set-up: dose 100 mg/kg; how it was run: as §2
# [11] = tested on: Mus musculus; assay: Toxicity in albino mouse at 30 mg/kg, ip after 0.5 hrs by rotarod test; assay type: organism-based; set-up: dose 30 mg/kg, route intraperitoneal; settings: in vivo; how it was run: as §1
# [12] = tested on: Mus musculus; assay: Anticonvulsant activity in albino mouse at 300 mg/kg, ip after 4 hrs by PTZ test; assay type: functional, organism-based; set-up: dose 300 mg/kg; how it was run: as §2
# [13] = tested on: Mus musculus; assay: Anticonvulsant activity in albino mouse at 100 mg/kg, ip after 4 hrs by PTZ test; assay type: functional, organism-based; set-up: dose 100 mg/kg; how it was run: as §2
# [14] = tested on: Mus musculus; assay: Anticonvulsant activity in albino mouse at 30 mg/kg, ip after 4 hrs by MES test; assay type: functional, organism-based; set-up: dose 30 mg/kg; how it was run: as §2
# [15] = tested on: Mus musculus; assay: Anticonvulsant activity in albino mouse at 30 mg/kg, ip after 0.5 hrs by MES test; assay type: functional, organism-based; set-up: dose 30 mg/kg; how it was run: as §2
# [16] = tested on: Mus musculus; assay: Anticonvulsant activity in albino mouse at 100 mg/kg, ip after 0.5 hrs by MES test; assay type: functional, organism-based; set-up: dose 100 mg/kg; how it was run: as §2
# [17] = tested on: Mus musculus; assay: Anticonvulsant activity in albino mouse at 30 mg/kg, ip after 4 hrs by PTZ test; assay type: functional, organism-based; set-up: dose 30 mg/kg; how it was run: as §2
# [18] = tested on: Mus musculus; assay: Anticonvulsant activity in albino mouse at 300 mg/kg, ip after 0.5 hrs by MES test; assay type: functional, organism-based; set-up: dose 300 mg/kg; how it was run: as §2
SMILES,Activity [1],Activity [2],Activity [3],Activity [4],Activity [5],Activity [6],Activity [7],Activity [8],Activity [9],Activity [10],Activity [11],Activity [12],Activity [13],Activity [14],Activity [15],Activity [16],Activity [17],Activity [18]
COC(=O)CCNS(=O)(=O)NCc1ccccc1,Non-toxic,Non-toxic,inactive,Non-toxic,inactive,inactive,Non-toxic,inactive,Non-toxic,inactive,Non-toxic,inactive,inactive,inactive,inactive,–,–,–
COC(=O)[C@H](C)NS(=O)(=O)N[C@@H](C)C(=O)OC,Non-toxic,Non-toxic,inactive,Non-toxic,inactive,inactive,Non-toxic,inactive,Non-toxic,inactive,Non-toxic,inactive,inactive,inactive,inactive,inactive,inactive,inactive
COC(=O)[C@@H](C)NS(=O)(=O)NC(=O)OC(C)(C)C,Non-toxic,Non-toxic,inactive,Non-toxic,inactive,inactive,Non-toxic,inactive,Non-toxic,inactive,Non-toxic,inactive,inactive,inactive,inactive,inactive,inactive,inactive
COC(=O)[C@@H](NS(=O)(=O)N[C@H](C(=O)OC)C(C)C)C(C)C,Non-toxic,Non-toxic,inactive,Non-toxic,inactive,inactive,Non-toxic,inactive,Non-toxic,inactive,Non-toxic,inactive,inactive,inactive,inactive,–,inactive,–
COC(=O)CCNS(=O)(=O)NC1CCCCC1,Non-toxic,Non-toxic,–,Non-toxic,–,inactive,Non-toxic,–,Non-toxic,–,Non-toxic,–,–,inactive,inactive,–,–,inactive
CCCC(CCC)CN(C(=O)OC(C)(C)C)S(=O)(=O)NCC(=O)OC,Non-toxic,Non-toxic,inactive,Non-toxic,inactive,–,Non-toxic,inactive,Non-toxic,inactive,Non-toxic,inactive,inactive,inactive,inactive,inactive,inactive,inactive
COC(=O)CCNS(=O)(=O)NCCC(=O)OC,Non-toxic,Non-toxic,inactive,Non-toxic,inactive,inactive,Non-toxic,inactive,Non-toxic,inactive,Non-toxic,inactive,inactive,inactive,inactive,–,inactive,–
